How the values were obtained:
Rattus norvegicus [1] = test: The body weight change of rats after administration of the compound; type: functional
Procedure, shortened: (§1)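 Male Sprague-Dawley rats given 5-day once-daily topical steroid to right ears in acetone/DMSO, with croton oil to both ears. Afterward, body weight change, thymus weight change and plasma corticosterone (ng/mL) were recorded against controls. Five or six samples per group, mean ± SEM; ANOVA with Bonferroni post hoc test.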

Rattus norvegicus [2] = test: The antiinflammatory activity was evaluated as %inhibition of croton oil induced ear edema in the left ear of rat At the dose of 135(nmol/ear); type: functional
Procedure, shortened: (§2)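 Male Sprague-Dawley rats. Right ears dosed topically (acetone/DMSO vehicle, 25 µL) once daily for 5 days, with 5% croton oil applied 30 min after each dose. Left ears received vehicle plus croton oil to reflect systemic effect. Micrometer ear thickness read 5 h after croton oil. % inhibition computed against controls; ANOVA with Bonferroni test.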

Rattus norvegicus [3] = test: The antiinflammatory activity was evaluated as %inhibition of croton oil induced ear edema in the right ear of rat At the dose of 135(nmol/ear); type: functional; procedure, shortened: as §2
Rattus norvegicus [4] = test: The plasma corticosterone (ng/ml) concentration was measured in rats after compound administration; type: functional, organism-based; procedure, shortened: as §1
Rattus norvegicus [5] = test: The thymus weight change of rats after administration of the compound; type: functional; procedure, shortened: as §1
Rattus norvegicus [6] = test: The %inhibition of compound for croton oil -induced ear edema was measured in rats at 0.01 mg/ear; type: functional
Procedure, shortened: (§3)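 Male Sprague-Dawley rats; initial ear thickness measured with spring-loaded micrometer. Single topical dose of steroid in 25 µL acetone/DMSO applied to ear surfaces, then 5% croton oil 30 min later. Ear thickness remeasured 5 h later at peak inflammation. % inhibition computed against vehicle-treated controls; five animals per group.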

Rattus norvegicus [7] = test: The %inhibition of compound for croton oil -induced ear edema was measured in rats at 0.1 mg/ear; type: functional; procedure, shortened: as §3
Rattus norvegicus [8] = test: The %inhibition of compound for croton oil -induced ear edema was measured in rats at 0.03 mg/ear; type: functional; procedure, shortened: as §3
Rattus norvegicus [9] = test: The antiinflammatory activity was evaluated as %inhibition of croton oil induced ear edema in the left ear of rat at the dose of 101(nmol/ear); type: functional; procedure, shortened: as §2
Rattus norvegicus [10] = test: The antiinflammatory activity was evaluated as %inhibition of croton oil induced ear edema in the right ear of rat at the dose of 101(nmol/ear); type: functional; procedure, shortened: as §2
Rattus norvegicus [11] = test: The antiinflammatory activity was evaluated as %inhibition of croton oil induced ear edema in the right ear of rat; type: functional; procedure, shortened: as §2
Rattus norvegicus [12] = test: The antiinflammatory activity was evaluated as %inhibition of croton oil induced ear edema in the left ear of rat; type: functional; procedure, shortened: as §2

Row | SMILES | Body weight change (Rattus norvegicus [1]) [g] | Inhibition (Rattus norvegicus [2]) [%] | Inhibition (Rattus norvegicus [3]) [%] | Plasma corticosterone (Rattus norvegicus [4]) [ng/mL] | Thymus weight (Rattus norvegicus [5]) [mg] | Inhibition (Rattus norvegicus [6]) [%] | Inhibition (Rattus norvegicus [7]) [%] | Inhibition (Rattus norvegicus [8]) [%] | Inhibition (Rattus norvegicus [9]) [%] | Inhibition (Rattus norvegicus [10]) [%] | Inhibition (Rattus norvegicus [11]) [%] | Inhibition (Rattus norvegicus [12]) [%]
1 | CCOC(=O)C1=NO[C@]2(C(=O)CO)[C@H]1CC1C3CCC4=CC(=O)C=C[C@]4(C)[C@@]3(F)[C@@H](O)C[C@@]12C (stereo partly specified) | 36 | 24.4 | 56.9 | 48.6 | 562 |  |  |  |  |  |  | 
2 | CCOC(=O)C1=NO[C@]2(C(=O)CO)[C@H]1CC1C3CCC4=CC(=O)C=C[C@]4(C)[C@H]3[C@@H](O)C[C@@]12C (stereo partly specified) |  |  |  |  |  | 31.3 | 44 | 44 |  |  |  | 
3 | CCOC(=O)C1=NO[C@]2(C(=O)COC(C)=O)[C@H]1CC1C3CCC4=CC(=O)C=C[C@]4(C)[C@H]3[C@@H](O)C[C@@]12C (stereo partly specified) |  |  |  |  |  | 14.9 | 35.7 | 21.4 |  |  |  | 
4 | CCOC(=O)C1=NO[C@]2(C(=O)COC(C)=O)[C@H]1CC1C3CCC4=CC(=O)C=C[C@]4(C)[C@@]3(F)[C@@H](O)C[C@@]12C (stereo partly specified) | 38 |  |  | 134 | 625 |  |  |  | 8.9 | 51.2 |  | 
5 | C[C@]12C=CC(=O)C=C1CC[C@@H]1[C@@H]2[C@@H](O)C[C@@]2(C)[C@H]1CC[C@]2(O)C(=O)CO [PREDNISOLONE] | 22.8 |  |  | 31.8 | 369 |  |  |  |  |  | 66.7 | 49.6

— ChEMBL document CHEMBL1128262, “New steroidal antiinflammatory antedrugs: steroidal [16 alpha,17 alpha-d]-3'-carbethoxyisoxazolines” (1995)
